Experimental data taken from ChEMBL document CHEMBL1153726, “Synthesis and anticancer activity of sclerophytin-inspired hydroisobenzofurans” (Bioorg Med Chem Lett, 2009).

Experiments:
Format in all cases: functional
[1] = Growth inhibition of human Hs 578T cells at 1 nM after 96 hrs by MTT assay; parameters: scale not given: the % may be the effect or the level left
[2] = system: MDA-MB-435; assay: Growth inhibition of human MDA-MB-435 cells at 1 nM after 96 hrs by MTT assay; parameters: scale not given: the % may be the effect or the level left
[3] = system: HCT-15; assay: Growth inhibition of human HCT15 cells at 1 nM after 96 hrs by MTT assay; parameters: scale not given: the % may be the effect or the level left
[4] = system: COLO 205; assay: Growth inhibition of human COLO205 cells at 1 nM after 96 hrs by MTT assay; parameters: scale not given: the % may be the effect or the level left
[5] = system: MCF7; assay: Growth inhibition of human MCF7 cells at 10 uM after 96 hrs by MTT assay; parameters: scale not given: the % may be the effect or the level left
[6] = system: TK-10; assay: Growth inhibition of human TK10 cells at 10 uM after 96 hrs by MTT assay; parameters: scale not given: the % may be the effect or the level left
[7] = system: SK-OV-3; assay: Growth inhibition of human SKOV3 cells at 10 uM after 96 hrs by MTT assay; parameters: scale not given: the % may be the effect or the level left
[8] = system: NCI/ADR-RES; assay: Growth inhibition of human NCI/ADR-RES cells at 10 uM after 96 hrs by MTT assay; parameters: scale not given: the % may be the effect or the level left
[9] = system: OVCAR-3; assay: Growth inhibition of human OVCAR-3 cells at 10 uM after 96 hrs by MTT assay; parameters: scale not given: the % may be the effect or the level left
[10] = system: SW-620; assay: Growth inhibition of human SW620 cells at 10 uM after 96 hrs by MTT assay; parameters: scale not given: the % may be the effect or the level left
[11] = system: HT-29; assay: Growth inhibition of human HT-29 cells at 10 uM after 96 hrs by MTT assay; parameters: scale not given: the % may be the effect or the level left
[12] = system: NCI-H322M; assay: Growth inhibition of human NCI-H322M cells at 10 uM after 96 hrs by MTT assay; parameters: scale not given: the % may be the effect or the level left
[13] = system: A549; assay: Growth inhibition of human A549 cells at 10 uM after 96 hrs by MTT assay; parameters: scale not given: the % may be the effect or the level left
[14] = system: MOLT-4; assay: Growth inhibition of human MOLT4 cells at 10 uM after 96 hrs by MTT assay; parameters: scale not given: the % may be the effect or the level left
[15] = system: HL-60(TB); assay: Growth inhibition of human HL-60(TB) cells at 10 uM after 96 hrs by MTT assay; parameters: scale not given: the % may be the effect or the level left
[16] = system: SF-295; assay: Growth inhibition of human SF295 cells at 10 nM after 96 hrs by MTT assay; parameters: scale not given: the % may be the effect or the level left
[17] = system: CAKI-1; assay: Growth inhibition of human Caki1 cells at 1 nM after 96 hrs by MTT assay; parameters: scale not given: the % may be the effect or the level left
[18] = system: SNB-19; assay: Growth inhibition of human SNB19 cells after 96 hrs by MTT assay; settings: SNB-19, 96 h
How it was run: (§1)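 Tested in the NCI 60-cell-line panel in five-dose format; GI50 and LC50 values reported for each cell line.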

[19] = system: UACC-62; assay: Growth inhibition of human UACC62 cells after 96 hrs by MTT assay; settings: UACC-62, 96 h; how it was run: as §1
[20] = system: 786-0; assay: Growth inhibition of human 786-0 cells after 96 hrs by MTT assay; settings: 786-0, 96 h
[21] = system: TK-10; assay: Growth inhibition of human TK10 cells after 96 hrs by MTT assay; settings: TK-10, 96 h; how it was run: as §1
[22] = Growth inhibition of human Hs 578T cells after 96 hrs by MTT assay
How it was run: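 Run in the NCI 60 human tumour cell line panel as a five-dose assay. GI50 and LC50 were reported for each cell line.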

[23] = system: 786-0; assay: Growth inhibition of human 786-0 cells at 1 uM after 96 hrs by MTT assay; parameters: scale not given: the % may be the effect or the level left
[24] = system: OVCAR-8; assay: Growth inhibition of human OVCAR8 cells at 1 uM after 96 hrs by MTT assay; parameters: scale not given: the % may be the effect or the level left
[25] = system: BT-549; assay: Growth inhibition of human BT549 cells at 100 nM after 96 hrs by MTT assay; parameters: scale not given: the % may be the effect or the level left
[26] = system: NCI/ADR-RES; assay: Growth inhibition of human NCI/ADR-RES cells at 100 nM after 96 hrs by MTT assay; parameters: scale not given: the % may be the effect or the level left
[27] = system: OVCAR-3; assay: Growth inhibition of human OVCAR-3 cells at 100 nM after 96 hrs by MTT assay; parameters: scale not given: the % may be the effect or the level left
[28] = system: SK-MEL-28; assay: Growth inhibition of human SK-MEL-28 cells at 100 nM after 96 hrs by MTT assay; parameters: scale not given: the % may be the effect or the level left
[29] = system: SK-MEL-2; assay: Growth inhibition of human SK-MEL-2 cells at 100 nM after 96 hrs by MTT assay; parameters: scale not given: the % may be the effect or the level left
[30] = system: LOX IMVI; assay: Growth inhibition of human LOXIMVI cells at 100 nM after 96 hrs by MTT assay; parameters: scale not given: the % may be the effect or the level left
[31] = system: SNB-75; assay: Growth inhibition of human SNB75 cells at 100 nM after 96 hrs by MTT assay; parameters: scale not given: the % may be the effect or the level left
[32] = system: SF-268; assay: Growth inhibition of human SF268 cells at 100 nM after 96 hrs by MTT assay; parameters: scale not given: the % may be the effect or the level left
[33] = system: NCI-H23; assay: Growth inhibition of human NCI-H23 cells at 100 nM after 96 hrs by MTT assay; parameters: scale not given: the % may be the effect or the level left
[34] = system: MOLT-4; assay: Growth inhibition of human MOLT4 cells at 100 nM after 96 hrs by MTT assay; parameters: scale not given: the % may be the effect or the level left
[35] = system: CAKI-1; assay: Growth inhibition of human Caki1 cells at 10 nM after 96 hrs by MTT assay; parameters: scale not given: the % may be the effect or the level left
[36] = system: LOX IMVI; assay: Growth inhibition of human LOXIMVI cells at 10 nM after 96 hrs by MTT assay; parameters: scale not given: the % may be the effect or the level left
[37] = system: SF-539; assay: Growth inhibition of human SF539 cells at 1 uM after 96 hrs by MTT assay; parameters: scale not given: the % may be the effect or the level left
[38] = system: KM12; assay: Growth inhibition of human KM12 cells at 1 uM after 96 hrs by MTT assay; parameters: scale not given: the % may be the effect or the level left
[39] = system: HT-29; assay: Growth inhibition of human HT-29 cells at 1 uM after 96 hrs by MTT assay; parameters: scale not given: the % may be the effect or the level left
[40] = system: HCT-15; assay: Growth inhibition of human HCT15 cells at 1 uM after 96 hrs by MTT assay; parameters: scale not given: the % may be the effect or the level left
[41] = system: NCI-H460; assay: Growth inhibition of human NCI-H460 cells at 1 uM after 96 hrs by MTT assay; parameters: scale not given: the % may be the effect or the level left
[42] = system: NCI-H322M; assay: Growth inhibition of human NCI-H322M cells at 1 uM after 96 hrs by MTT assay; parameters: scale not given: the % may be the effect or the level left
[43] = system: A549; assay: Growth inhibition of human A549 cells at 1 uM after 96 hrs by MTT assay; parameters: scale not given: the % may be the effect or the level left
[44] = system: SR; assay: Growth inhibition of human SR cells at 1 uM after 96 hrs by MTT assay; parameters: scale not given: the % may be the effect or the level left
[45] = read-out: LC50 (the source's name)
[46] = read-out: Log10GI50 (converted)
[47] = read-out: Log10LC50 (converted)

Q: Which Activity [1] does the source give for `C=C(C)[C@H]1CC=C(C)C2=CO[C@@H](c3ccccc3F)[C@@H]21` here?
A: 83%

Q: What about the Activity [2] of the same compound?
A: 92%

Q: And the Activity [3]?
A: 94%

Q: And the Activity [4]?
A: 101%

Q: What about the Activity [5] of the same compound?
A: 93.7%

Q: And the Activity [6]?
A: 113.66%

Q: What about the Activity [7] of the same compound?
A: 93.49%

Q: What about the Activity [8] of the same compound?
A: 108.3%

Q: And the Activity [9]?
A: 115.72%

Q: What about the Activity [10] of the same compound?
A: 101.12%

Q: What about the Activity [11] of the same compound?
A: 89.53%

Q: And the Activity [12]?
A: 120.7%

Q: What about the Activity [13] of the same compound?
A: 71.63%

Q: What about the Activity [14] of the same compound?
A: 74.3%

Q: What about the Activity [15] of the same compound?
A: 44.43%

Q: What about the Activity [16] of the same compound?
A: 92%

Q: What about the Activity [17] of the same compound?
A: 96%

Q: And the GI50 ([18]; read-out: GI50)?
A: 10.7 µM

Q: What about the CC50 [18, 45] of the same compound?
A: 47.4 µM

Q: What about the GI50 [18, 46] of the same compound?
A: 10.7 µM

Q: What about the CC50 [18, 47] of the same compound?
A: 47.9 µM

Q: What about the TGI ([18]; read-out: Log10TGI (converted)) of the same compound?
A: 22.4 µM

Q: What about the TGI ([18]; read-out: TGI) of the same compound?
A: 22.5 µM

Q: What about the GI50 ([19]; read-out: GI50) of the same compound?
A: 3.31 µM

Q: And the CC50 [19, 45]?
A: 51.5 µM

Q: And the GI50 [19, 46]?
A: 3.31 µM

Q: And the CC50 [19, 47]?
A: 51.3 µM

Q: And the TGI ([19]; read-out: Log10TGI (converted))?
A: 18.2 µM

Q: And the TGI ([19]; read-out: TGI)?
A: 18.3 µM

Q: And the GI50 ([20]; read-out: GI50)?
A: 8.73 µM

Q: And the CC50 [20, 45]?
A: 48.1 µM

Q: And the GI50 [20, 46]?
A: 8.71 µM

Q: What about the CC50 [20, 47] of the same compound?
A: 47.9 µM

Q: What about the TGI ([20]; read-out: Log10TGI (converted)) of the same compound?
A: 21.4 µM

Q: And the TGI ([20]; read-out: TGI)?
A: 21.5 µM

Q: What about the GI50 ([21]; read-out: GI50) of the same compound?
A: 8.93 µM

Q: And the CC50 [21, 45]?
A: 88.9 µM

Q: And the GI50 [21, 46]?
A: 8.91 µM

Q: What about the CC50 [21, 47] of the same compound?
A: 89.1 µM

Q: And the TGI ([21]; read-out: Log10TGI (converted))?
A: 28.8 µM

Q: And the TGI ([21]; read-out: TGI)?
A: 29.1 µM

Q: And the GI50 ([22]; read-out: GI50)?
A: 2.72 µM

Q: And the CC50 [22, 45]?
A: > 100 µM

Q: And the GI50 [22, 46]?
A: 2.69 µM

Q: What about the CC50 [22, 47] of the same compound?
A: > 100 µM

Q: What about the TGI ([22]; read-out: Log10TGI (converted)) of the same compound?
A: 24.5 µM

Q: What about the TGI ([22]; read-out: TGI) of the same compound?
A: 24.8 µM

Q: What about the Activity [23] of the same compound?
A: 48%

Q: And the Activity [24]?
A: 59%

Q: And the Activity [25]?
A: 67%

Q: What about the Activity [26] of the same compound?
A: 82%

Q: What about the Activity [27] of the same compound?
A: 90%

Q: And the Activity [28]?
A: 93%

Q: What about the Activity [29] of the same compound?
A: 76%

Q: What about the Activity [30] of the same compound?
A: 79%

Q: What about the Activity [31] of the same compound?
A: 84%

Q: What about the Activity [32] of the same compound?
A: 87%

Q: And the Activity [33]?
A: 85%

Q: And the Activity [34]?
A: 81%

Q: And the Activity [35]?
A: 93%

Q: And the Activity [36]?
A: 91%

Q: And the Activity [37]?
A: 43%

Q: What about the Activity [38] of the same compound?
A: 24%

Q: And the Activity [39]?
A: 22%

Q: What about the Activity [40] of the same compound?
A: 31%

Q: What about the Activity [41] of the same compound?
A: 31%

Q: And the Activity [42]?
A: 49%

Q: And the Activity [43]?
A: 38%

Q: And the Activity [44]?
A: -36%
